Results as given in publication PMC7611836 (Journal of natural products, 2020).
Where two headings read alike, the source gives them in different places.

Tests used:
[1] = test system: A-549 lung, HCT-8 intestinal, RPMI-7951 skin, TE671 brain, and KB cervical cancer cells; settings: range over all cell types; cited from earlier work
[2] = test system: PNT2 cells; assay: Cell viability and cell count; assay type: cell-based, Human; settings: 1 μM, 48 hours
Outline: (§1)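 150,000 cells per well were grown overnight, then given 1 μM test compound (ethanolic stock diluted in medium) or ethanol control for 48 h. Cells were trypsinized, pelleted (400 x g, 5 min), resuspended in PBS, stained with acridine orange/DAPI, and read for viability and count. n = 4 treated, 10 control; mean ± S.E.M.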

[3] = test system: C4-2 cells; assay: Cell growth curves; assay type: cell-based, Human; settings: 1 μM
Outline: (§2)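 Cells were seeded at 1,000 per well in RPMI 1640 with 10% FBS, 25 mM HEPES and 1 mM pyruvate, then grown with 1 μM test compound. Read-out was confluence (% of well surface covered by adherent cells) over time, also taken after 150 h. Eight replicates per condition; mean ± S.E.M.; unpaired two-tailed t-test.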

[4] = test system: PNT2 cells; assay: Cell growth curves; assay type: cell-based, Human; settings: 1 μM
[5] = cited from earlier work; for neurotoxicity / crossing of the blood-brain barrier: rats and mice; for detection in brain as metabolite of 1 and 2: rat model of Parkinson's disease
[6] = test system: C4-2B cells; assay: Cell viability and cell count; assay type: cell-based, Human; settings: 1 μM, 48 hours
Outline: as §1

[7] = test system: C4-2B cells; assay: Cell growth curves; assay type: cell-based, Human; settings: 1 μM
Outline: as §2

[8] = test system: C4-2 cells; assay: Cell viability and cell count; assay type: cell-based, Human; settings: 1 μM, 48 hours
Outline: as §1

[9] = test system: PNT2 cells; assay: Oxygen consumption rate; assay type: cell-based, Human; settings: 1 μM
Outline: (§3)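 Mycoplasma-tested cells, 20,000 per poly-L-lysine-coated well, 16 h at 37 °C, 5% CO2. Moved to carbonate-free RPMI assay buffer (4.5 g L-1 glucose, pyruvate, pH 7.4) for 60 min CO2-free. […] Rotenone-insensitive rate subtracted; traces set to 100% pre-addition. n = 6 treated, 16 control; mean ± S.E.M.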

[10] = test system: C4-2B cells; assay: Oxygen consumption rate; assay type: cell-based, Human; settings: 1 μM
Outline: as §3

[11] = test system: C4-2 cells; assay: Oxygen consumption rate; assay type: cell-based, Human; settings: 1 μM
Outline: as §3

[12] = test system: cancer cell; settings: Annexin V flow cytometry; cited from earlier work

## COc1cc2c(cc1OC)[C@@H]1C(=O)c3ccc4c(c3O[C@@H]1CO2)C[C@H](C(C)(C)O)O4 [compound 4, (6aS,12aS,5′R)-Dalpanol]
[1]
  ED50 (half-maximal effective concentration), cytotoxicity: 0.48 to 4.83 µg/mL

## C=C(C)[C@H]1Cc2c(ccc3c2O[C@@H]2COc4cc(OC)c(OC)cc4[C@@H]2C3=O)O1 [compound 1, rotenone]
[2]
  cell count: affected cell counts
[3]
  proliferation (cell growth): did not proliferate
[4]
  proliferation (cell growth): retained their ability to proliferate, albeit at a substantially reduced rate
[5]; 3 mg kg^-1 day^-1
  neurotoxicity: cause neuronal damage
[5]
  crossing of the blood-brain barrier: cross the blood-brain barrier
[6]
  cell count: affected cell counts
[7]
  proliferation (cell growth): did not proliferate
[8]
  cell count: affected cell counts

## COc1cc2c(cc1OC)[C@]1(O)C(=O)c3ccc4c(c3O[C@@H]1CO2)C=CC(C)(C)O4 [compound 8, tephrosin]
[5]
  detection in brain as metabolite of 1 and 2: detected in the brains of treated animals
  crossing of the blood-brain barrier: cross the BBB

## C=C(C)[C@H]1Cc2c(ccc3c2O[C@@H]2COc4cc(OC)c(OC)cc4[C@]2(O)C3=O)O1 [compound 7, (6aR,12aR,5′R)-Rotenolone]
[5]
  detection in brain as metabolite of 1 and 2: detected in the brains of treated animals
  crossing of the blood-brain barrier: cross the BBB

## COc1cc2c(cc1OC)[C@@H]1C(=O)c3ccc4c(c3O[C@@H]1CO2)C=CC(C)(C)O4 [compound 2, deguelin]
[5]; 6 mg kg^-1 day^-1
  neurotoxicity: cause neuronal damage
[5]
  crossing of the blood-brain barrier: cross the blood-brain barrier

## COc1cc2c(cc1OC)[C@@H]1C(=O)c3ccc4c(c3O[C@@H]1CO2)C[C@H](C(C)CO)O4 (mixture of isomers) [compound 5, (6aS,12aS,5′R,6′R)- and (6aS,12aS,5′R,6′S)-6′,7′-Dihydroamorphigenin]
[9]
  oxygen consumption rate: powerful effect
[3]
  proliferation (cell growth): particularly affected
[10]
  oxygen consumption rate: powerful effect
[6]
  cell count: marginal effects
[7]
  proliferation (cell growth): responded
[11]
  oxygen consumption rate: powerful effect

## Cc1nc(-c2nc(-c3ccc(OC(F)(F)F)cc3)no2)nn1Cc1cccc(N2CCC(S(C)(=O)=O)CC2)c1 [IACS-01079]
[12]
  effect on cancer cell proliferation and viability: inhibit both cancer cell proliferation and viability
